# Only a selection was taken, and hits are over-represented in it overall.
# IDH1 R132H inh – inhibitors of IDH1 R132H reductase, primary screen, biochemical, plate reader, single point. Isocitrate dehydrogenase [NADP] cytoplasmic (Homo sapiens), O75874. actives 0.18% (n = 70,000). inhibition, % at 10 µM. AID 624101, 2012. diaphorase/resazurin fluorescence, 60 min; in the data active = inhibition above about 34%; inconclusive = no clear call, values can overlap the other calls; inactive = below about 11%;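 also: 0% = DMSO and 100% = no enzyme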
# Target sequence (O75874 whole entry R132H): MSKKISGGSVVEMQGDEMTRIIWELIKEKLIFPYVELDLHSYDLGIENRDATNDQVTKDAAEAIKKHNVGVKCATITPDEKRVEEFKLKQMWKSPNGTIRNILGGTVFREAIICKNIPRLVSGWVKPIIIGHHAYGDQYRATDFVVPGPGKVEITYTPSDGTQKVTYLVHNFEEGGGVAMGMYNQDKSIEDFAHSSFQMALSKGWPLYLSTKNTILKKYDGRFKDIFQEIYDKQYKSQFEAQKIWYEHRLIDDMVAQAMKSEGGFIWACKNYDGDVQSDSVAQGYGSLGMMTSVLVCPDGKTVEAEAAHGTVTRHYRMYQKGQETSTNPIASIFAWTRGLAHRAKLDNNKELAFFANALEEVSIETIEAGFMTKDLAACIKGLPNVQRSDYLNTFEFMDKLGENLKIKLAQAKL
# GASC1 inh – inhibitors of GASC-1 (KDM4C) histone demethylase, primary screen, biochemical, single concentration HTS; actives 0.15% (n = 96,000); AID 720574, 2013; Lysine-specific demethylase 4C (Homo sapiens), Q9H3R0; inhibition, % at 12.5 µM; GST-KDM4C 2-372, H3K9me3 peptide, LANCE TR-FRET;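 active = mean replicate inhibition above about 25%, with at least 55% of replicates also reaching it, limit read from the data, passing the limit was not always enough; inconclusive = only one of those two conditions met; inactive = neither condition met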
#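 Test system: N-terminal GST-fused human GASC-1 (KDM4C) fragment, residues 2-372; quantity: GASC-1 enzyme at 10 nM final in reaction; dosing: single dose; schedule: 30 min demethylation and 1 h detection at room temperature; signal: LANCE TR-FRET, excitation 340 nm, emissions 618 and 671 nm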
# T cruzi growth-1 – T. cruzi intracellular proliferation inhibitors, primary screen, cell-based, beta-gal Tulahuen parasites, NIH3T3 host, luminescence; T. cruzi beta-gal in NIH3T3, GalScreen luminescence, 90 h; inhibition, % at 8.34 µM; actives 5.9% (n = 77,000);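 active = mean inhibition above about 93%, with at least 55% of replicates each passing it, limit read from the data, passing the limit was not always enough; inconclusive = only one of those two conditions holds; inactive = neither condition holds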
# T cruzi growth-2 – T. cruzi intracellular proliferation inhibitors, confirmation, cell-based, NIH3T3 host, beta-gal parasite, luminescence, cherry-pick; actives 72% (n = 5,600); T. cruzi beta-gal in NIH3T3, GalScreen luminescence, 90 h; shares compounds with T cruzi growth-1; inhibition, % at 8.35 µM;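 active = mean replicate inhibition above about 95% and at least 55% of replicates individually reaching it, limit read from the data; inconclusive = only one of the two criteria is met; inactive = neither criterion is met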
# T cruzi growth-3 – inhibitors of intracellular T. cruzi replication, confirmation, NIH3T3 host cells, beta-gal parasites, cherry-pick, set 2. inhibition, % at 2.09 µM. shares compounds with T cruzi growth-1. actives 21% (n = 5,600). T. cruzi beta-gal in NIH3T3, GalScreen luminescence, 90 h;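 active = mean inhibition above about 95%, with at least 55% of replicates also reaching it, limit read from the data; inconclusive = meets just one of the two conditions; inactive = meets neither condition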;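 also: plate controls were neutral control median for no effect and positive control median for full effect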
# 3T3 cytotox – cytotoxicity in mouse NIH/3T3 fibroblasts, confirmation, cytotoxicity control for T. cruzi proliferation inhibitor project, cell-based, cherry-pick, single point | shares compounds with T cruzi growth-1 | NIH/3T3 viability, CellTiter-Glo ATP luminescence, 90 h | cytotoxicity (signal decrease), % at 8.35 µM | actives 14% (n = 5,600);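 active = mean signal decrease across replicates above about 35% based on untreated-well scatter, with enough replicates individually passing, limit read from the data; inconclusive = no rule stated though some were filed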;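 also: 0% = median of neutral control wells and 100% = median of positive control wells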
# 3T3 cytotox 2 – NIH/3T3 fibroblast cytotoxicity, confirmation, cytotoxicity control, cell-based, cherry-pick, single point, set 2; shares compounds with T cruzi growth-1; NIH/3T3 viability, CellTiter-Glo ATP luminescence, 90 h; inhibition, % at 24.9 µM; actives 56% (n = 5,600); AID 651744, 2012;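 active = mean loss of cell viability signal at or above a set limit, and enough replicates individually reaching it; inconclusive = meets only the mean limit or only the replicate share; inactive = meets neither condition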;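 also: 0% = median of neutral control wells and 100% = median of positive control wells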
# * = called active by the depositor; u = inconclusive; x = no result shown.
SMILES,IDH1 R132H inh,GASC1 inh,T cruzi growth-1,T cruzi growth-2,T cruzi growth-3,3T3 cytotox,3T3 cytotox 2
C[C@@H]1CCCCO[C@H](CN(C)Cc2ccccc2)[C@@H](C)CN([C@H](C)CO)C(=O)c2cc(NC(=O)Nc3ccc(F)cc3)ccc2O1,13,-1,66,x,x,x,x
C[C@@H]1CN([C@@H](C)CO)C(=O)c2c(c3ccccc3n2C)-c2ccccc2CO[C@@H]1CN(C)S(=O)(=O)c1cn(C)cn1,-3,-1,u,8,-50,1,31*
Cc1ccc(Cl)cc1NC(=O)CC(C(=O)O)N1CCNCC1 (stereo not given),0,x,x,x,x,x,x
C=C1C(=O)O[C@@H]2C[C@H](C)C3C[C@H](O)[C@H](O)[C@@]3(C)C[C@H]12 (stereo not given in full),0,x,x,x,x,x,x
C[C@@H]1CCCCO[C@H](CN(C)C(=O)Nc2ccc(C(F)(F)F)cc2)[C@H](C)CN([C@@H](C)CO)C(=O)c2cc(NC(=O)NC3CCCCC3)ccc2O1,0,-1,117*,110*,83,7,u
Cc1cc2c(=O)n(Cc3ccco3)c(SCC(=O)N3CCc4ccccc43)nc2s1,0,x,x,x,x,x,x
COc1ccc(S(=O)(=O)N(C)C[C@@H]2Oc3cc(-c4ccccc4OC)ccc3S(=O)(=O)N([C@@H](C)CO)C[C@H]2C)cc1,x,0,125*,106*,87,u,51*
CC(C)NC(=O)N1[C@H](C#N)[C@@H](c2ccc(C#CC3CCCCC3)cc2)[C@H]1CO,x,2,54,x,x,x,x
Cc1ccc(-n2c(SCC(=O)Nc3ccc(Cl)cc3C)nnc2-c2ccccc2)cc1,1,x,x,x,x,x,x
COC(=O)c1cc(NC(=O)COc2ccccc2OC)cc(C(=O)OC)c1,-1,x,x,x,x,x,x
CC(C)(C)OC(=O)N1C[C@@H]2C(NC(=O)c3nsc(Cl)c3Cl)[C@@H]2C1 (stereo not given in full),-2,x,x,x,x,x,x
COC(=O)[C@H]1[C@H](CO)[C@H]2Cn3c(ccc(/C=C/c4ccccc4)c3=O)[C@H]2N1C(=O)c1cnccn1,x,-2,101*,40,8,-14,40*
CC(C)CC#Cc1ccc2c(c1)O[C@H](CN(C)CC1CC1)[C@H](C)CN([C@H](C)CO)S2(=O)=O,-1,-2,105*,108*,63,13,106*
CCCCCCCCCCCCCCCC(=O)C1C(=O)OC(CO)C1=O (stereo not given),6,x,x,x,x,x,x
C/C=C/c1ccc2c(c1)O[C@@H](CN(C)Cc1cncnc1)[C@H](C)CN([C@H](C)CO)S2(=O)=O,0,1,x,x,x,x,x
C/C=C/c1ccc2c(c1)O[C@H](CN(C)Cc1cccc(F)c1)[C@@H](C)CN([C@H](C)CO)S2(=O)=O,0,1,x,x,x,x,x
C[C@H](CO)N1C[C@H](C)[C@@H](CN(C)Cc2ccc(Cl)c(Cl)c2)OCCCC[C@H](C)Oc2ccc(NC(=O)Nc3cccc4ccccc34)cc2C1=O,x,-1,122*,111*,106*,24,16
C[C@@H]1CN([C@H](C)CO)S(=O)(=O)c2ccc(C#Cc3cccc(F)c3)cc2O[C@H]1CN(C)C(=O)NC1CCCCC1,3,-1,x,x,x,x,x
C[C@H]1CCCCO[C@@H](CN(C)Cc2ccncc2)[C@@H](C)CN([C@@H](C)CO)C(=O)c2cc(NC(=O)Cc3ccccc3)ccc2O1,4,4,99*,104*,86,-27,-16
N#Cc1ccc(-c2ccc3c(c2)[C@@H]2[C@@H](CCN2S(=O)(=O)c2ccccc2F)[C@H](CO)N3)cc1,x,0,36,x,x,x,x
COc1ccc(NC(=O)Nc2ccc3c(c2)C(=O)N([C@@H](C)CO)C[C@H](C)[C@@H](CN(C)S(=O)(=O)c2ccc(F)cc2)OCCCC[C@@H](C)O3)cc1,x,-1,74,x,x,x,x
Cc1ccc(OCC(O)CNc2ccc(Br)c(C(F)(F)F)c2)cc1C (stereo not given),1,x,x,x,x,x,x
O=C(CSc1nnc(-c2ccccc2)c(-c2ccccc2)n1)Nc1cccc(C(F)(F)F)c1,1,x,x,x,x,x,x
C[C@H](CO)N1C[C@H](C)[C@H](CN(C)Cc2ccc(C(F)(F)F)cc2)OCCCC[C@H](C)Oc2ccc(NC(=O)C3CCCCC3)cc2C1=O,1,0,99*,u,111*,-23,55*
COc1ccccc1NC(=O)C1=C(C)Nc2ncnn2C1c1ccncc1 (stereo not given),-1,x,x,x,x,x,x
SMILES,IDH1 R132H inh,GASC1 inh,T cruzi growth-1,T cruzi growth-2,T cruzi growth-3,3T3 cytotox,3T3 cytotox 2
Cc1c(NC(=O)COc2cc(Cl)c(Cl)cc2Cl)cccc1-c1nc2ccccc2o1,0,x,x,x,x,x,x
O=C(CCCCCCC(=O)Nc1ccccc1O)N/N=C/c1cc2c(cc1Br)OCO2,1,x,x,x,x,x,x
COCC#Cc1ccc([C@@H]2[C@@H](CO)N3CCCCN(C(=O)Nc4cc(F)ccc4F)C[C@@H]23)cc1,x,-1,87,x,x,x,x
Cc1cc(C)cc(N(CC(=O)Nc2ccc(C(N)=O)cc2)S(C)(=O)=O)c1,0,x,x,x,x,x,x
CC(C)C#Cc1ccc2c(c1)O[C@@H](CN(C)C(=O)c1cccc(F)c1)[C@@H](C)CN([C@@H](C)CO)S2(=O)=O,0,0,95,x,x,x,x
COc1ccc(C)cc1NC(=O)CN(c1cccc(F)c1)S(C)(=O)=O,0,x,x,x,x,x,x
CCC(Oc1ccccc1)C(=O)Nc1cc2oc3ccccc3c2cc1OC (stereo not given),0,x,x,x,x,x,x
COc1ccc(/C=C/C(=O)O[C@H]2[C@H](O[C@H]3[C@@H]4C=CO[C@@H](O[C@@H]5O[C@H](CO)[C@@H](O)[C@H](O)[C@H]5O)[C@@H]4[C@@]4(CO)O[C@@H]34)O[C@@H](C)[C@H](O)[C@H]2OC(C)=O)cc1,0,x,x,x,x,x,x
COc1cc(C[C@@H]2COC(c3ccc(O[C@@H]4O[C@H](CO)[C@@H](O)[C@H](O)[C@H]4O)c(OC)c3)[C@@H]2CO)ccc1O[C@@H]1O[C@H](CO)[C@@H](O)[C@H](O)[C@H]1O (stereo not given in full),-1,x,x,x,x,x,x
C[C@H](CO)N1C[C@H](C)[C@H](CN(C)C(=O)C2CC2)Oc2cc(-c3ccccc3F)ccc2S1(=O)=O,-1,-1,109*,70,16,15,64*
CC1(C)Cc2nc(-c3ccccc3)nc(SCC(=O)Nc3cccc(C(F)(F)F)c3)c2CO1,0,x,x,x,x,x,x
COc1cccc(S(=O)(=O)N(C)C[C@@H]2Oc3ncc(C#CC(C)C)cc3C(=O)N([C@H](C)CO)C[C@@H]2C)c1,-4,-1,96*,84,19,15,52*
Cc1ccc(S(=O)(=O)Nc2ccc3c(c2)C(=O)N([C@H](C)CO)C[C@H](C)[C@H](CN(C)S(=O)(=O)c2ccc(C)cc2)OCCCC[C@@H](C)O3)cc1,x,-1,78,x,x,x,x
COc1ccc(CN(C)C[C@H]2OCCCC[C@H](C)Oc3ccc(NC(=O)Nc4ccc5c(c4)OCO5)cc3C(=O)N([C@H](C)CO)C[C@H]2C)cc1,x,2,105*,u,u,22,78*
C[C@H](CO)N1C[C@H](C)[C@H](CN(C)C(=O)Nc2ccc(C(F)(F)F)cc2)OCCCC[C@H](C)Oc2ccc(NS(=O)(=O)c3cccs3)cc2C1=O,7,1,97*,97*,105*,-2,1
N#C[C@H]1[C@H](c2ccc(C#CC3CCCC3)cc2)[C@H](CO)N1C(=O)Nc1ccc(F)cc1,x,1,103*,106*,76,4,105*

# Screening data from PubChem BioAssay.
